Results from ChEMBL document CHEMBL5107962, “Covalent sortase A inhibitor ML346 prevents Staphylococcus aureus infection of Galleria mellonella” (RSC Med Chem, 2022).
Calls of active or inactive are those of the source. The calls are words filed in the database; no cut-off is given here.

Legend:
Staphylococcus aureus [1] = assay: Anti-virulence activity against Staphylococcus aureus Newman assessed as decrease in SpA display on cell envelope at 25 to 200 uM by Western blot analysis; assay type: functional, organism-based; conditions: dose 25-200 µM
Method in brief: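 S. aureus overnight culture diluted 1:1000 in TSB and grown with inhibitor until A600 3.0. Washed cells treated with 10 µg mL-1 lysostaphin in PBS for 15 min at 37 °C. Supernatant (cell-wall anchored proteins) run on SDS-PAGE and immunoblotted for SpA, with ClpP as loading control. Three independent experiments.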

Staphylococcus aureus [2] = assay: Anti-infectivity against Staphylococcus aureus Newman infected in Galleria mellonella larvae assessed as survival rate at 25 mg/kg and measured after 120 hrs; assay type: functional
Method in brief: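 G. mellonella larvae (2-2.5 cm, creamy), starved 24 h at room temperature. S. aureus grown in TSB to A600 1.0, washed and resuspended in PBS, premixed with compound in vehicle (5% DMSO, 20% PEG300, 75% PBS with 6.6% solutol HS-15). Injected into last proleg at about 1 × 10^6 CFU/larva (Newman) or 1 × 10^7 CFU/larva (USA300). Groups of 15 kept at 37 °C, survival recorded 120 h, Mantel–Cox test.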

Question: Which Activity (Staphylococcus aureus [1]) does the source give for `COc1ccc(/C=C/C=C2C(=O)NC(=O)NC2=O)cc1` here?
Answer: Active

Question: And the Activity (Staphylococcus aureus [2])?
Answer: 46.7%
